SMILES strings stand for the structures. pIC50: −log10 of the molar value.

The subject of the assay is Human immunodeficiency virus 1. Put plainly: Inhibition of HIV1 replication in human 293T cells preincubated 15 mins prior to infection measured after 48 hrs postinfection by luciferase reporter gene assay. In kind it is functional, organism-based. Conditions: Human immunodeficiency virus 1, HEK-293T. The gist of the method:
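Pseudotyped virus was made by co-transfecting 293 cells with the env-deficient HIV-1 luciferase vector pNL4-3.luc.R-E- and a VSV-G plasmid (modified calcium phosphate method). 293ET target cells were seeded at 6 × 10⁴ per well the day before infection. Compound was added 15 min before the VSVG/HIV-1 virus, with a solvent-only control. Cells were lysed 48 h post-infection.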
(In general: A reporter such as luciferase makes a cellular process visible.)
The compound `O=C1CN(S(=O)(=O)c2cccc3cccnc23)c2cc(F)ccc2N1` had a pIC50 of 6.01.
The same measure for `CC1C(=O)Nc2ccc(F)cc2N1S(=O)(=O)c1cccc2cccnc12` (stereo unspecified): 5.15; for `CCC1C(=O)Nc2ccc(Cl)cc2N1S(=O)(=O)c1cccc2cccnc12` (stereo unspecified): < 4.00; for `COC(=O)c1sccc1S(=O)(=O)N1CC(=O)Nc2ccc(Cl)cc21`: 6.08.
Consider `COC(=O)c1sccc1S(=O)(=O)N1c2cc(Cl)ccc2NC(=O)C1C` (stereo unspecified), for which the pIC50 is 6.70. Against the preceding compound, the pIC50 is 0.62 log units higher.
For `CCC1C(=O)Nc2ccc(Cl)cc2N1S(=O)(=O)c1ccsc1C(=O)OC` (stereo unspecified) the value was 5.20.
In the case of `COC(=O)c1sccc1S(=O)(=O)N1CC(=O)Nc2cc(C(F)(F)F)ccc21`, the negative-log IC50 (pIC50) was < 4.00.
For `O=C1CN(S(=O)(=O)c2cccc3cccnc23)c2ccc(C(F)(F)F)cc2N1` the value was < 4.00; for `COC(=O)CC1C(=O)Nc2ccc(F)cc2N1S(=O)(=O)c1ccsc1C(=O)OC` (stereo unspecified), < 4.00.
With `CC1C(=O)Nc2ccc(F)cc2N1S(=O)(=O)c1cc(Cl)sc1Cl` (stereo unspecified), the negative-log IC50 (pIC50) is < 4.00.
With `CCC1C(=O)Nc2ccc(F)cc2N1S(=O)(=O)c1ccsc1C(=O)OC` (stereo unspecified), the negative logarithm of the IC50 (pIC50) is 5.30.
As to `N#Cc1cccc(S(=O)(=O)N2CC(=O)Nc3ccc(F)cc32)c1`, the pIC50 was < 4.00.
With `O=C1CN(S(=O)(=O)c2cccc3cccnc23)c2cc(Cl)ccc2N1`, the negative logarithm of the IC50 (pIC50) is 6.48.
Take `CC1C(=O)Nc2ccc(F)cc2N1S(=O)(=O)c1cccc(C#N)c1` (stereo unspecified): the negative-log IC50 (pIC50) was 4.26.
`COC(=O)c1sccc1S(=O)(=O)N1CC(=O)Nc2ccc(F)cc21` gave a pIC50 of 5.69.
The same measure for `COC(=O)c1sccc1S(=O)(=O)N1c2cc(F)ccc2NC(=O)C1C` (stereo unspecified): 6.70; for `CC1C(=O)Nc2ccc(Cl)cc2N1S(=O)(=O)c1cccc2cccnc12` (stereo unspecified): 6.19.
On to `CC1C(=O)Nc2ccc(F)cc2N1S(=O)(=O)c1ccc([N+](=O)[O-])cc1` (stereo unspecified), for which the pIC50 is < 4.00.
The same measure for `COC(=O)c1sccc1S(=O)(=O)N1c2cc(F)ccc2NC(=O)C1CCSC` (stereo unspecified): < 4.00; for `O=C1Nc2ccc(Cl)cc2[C@@](C#CC2CC2)(C(F)(F)F)O1` [EFAVIRENZ]: 8.89.
As for `Cc1cn([C@H]2C[C@H](N=[N+]=[N-])[C@@H](CO)O2)c(=O)[nH]c1=O` [ZIDOVUDINE], the pIC50 was 7.32.

By pIC50 is commonly meant the IC50 on a negative log10 scale, so that one unit is a factor of ten. A lower pIC50 goes with a large IC50.

(Values after ChEMBL document CHEMBL1153359, “Synthesis and biological evaluation of N4-(hetero)arylsulfonylquinoxalinones as HIV-1 reverse transcriptase inhibitors” (Bioorg Med Chem, 2009).)
